Data reported in ChEMBL document CHEMBL1147153, “Development of ruthenium antitumor drugs that overcome multidrug resistance mechanisms” (J Med Chem, 2007).
Active and inactive are the calls of the source. The calls are words filed in the database; no cut-off is given here.

Tests used:
[1] = tested on: A549; test: Inhibition of P-gp in A549 cells assessed as drug concentration required to double baseline fluorescence level by calcein-AM uptake assay; type: cell-based; settings: Homo sapiens
Method in brief: (§1)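 A549 Pgp activity: cells washed in Hanks salt solution with 10 mM HEPES, preincubated 30 min in that buffer, then 15 min with compound. Calcein-AM (1 µM final) added for a further 60 min; uptake stopped on ice, cells washed cold and lysed 15 min in 1% Triton X-100/PBS. Calcein fluorescence read at ex 485/em 530 nm; reported as F2.0 (concentration doubling baseline fluorescence) or inhibition at 80 µM relative to verapamil.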

[2] = tested on: A549; test: Cytotoxicity against human A549 cells by MTT assay; type: cell-based
Method in brief: (§2)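 Cells plated 24 h, then exposed 72 h to compound at 1-300 µM. Compound was diluted from a fresh DMSO stock (20 mM for A549, HT29, T47D; 10 mM for TS/A, HBL-100) into 5%-serum medium, with at most 0.5% or 1% v/v DMSO respectively. Growth media: DMEM (A549, HT29, T47D), McCoy's 5A (HBL-100). MTT (5 mg/mL in PBS, 2.5 µL/100 µL medium) was added for 2 h at 37 °C; formazan dissolved in DMSO and read at OD 570 nm.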

[3] = tested on: HT-29; test: Cytotoxicity against human HT29 cells by MTT assay; type: cell-based; method in brief: as §2
[4] = tested on: T47D; test: Cytotoxicity against human T47D cells by MTT assay; type: cell-based; method in brief: as §2
[5] = tested on: TS/A; test: Cytotoxicity against […] TS/A cells by MTT assay; type: cell-based; settings: Mus musculus; method in brief: as §2
[6] = Cytotoxicity against human HBL100 cells by MTT assay; type: cell-based; settings: HBL-100; method in brief: as §2
[7] = target: P-gp (ABCB1) (Homo sapiens, UniProt P08183); test: Inhibition of P-gp in A549 cells at 80 uM by calcein-AM uptake assay relative to verapamil; type: cell-based; settings: probe calcein-AM; method in brief: as §1
[8] = tested on: A549; test: Drug accumulation in human A549 cells after 1 hrs; type: functional, cell-based
Method in brief: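 A549 cells grown on slides were exposed to 100 µM compound for 0.5-4 h, PBS-washed, fixed 5 min in 4% buffered paraformaldehyde, and imaged by fluorescence microscopy under 365 nm irradiation with a 1 s exposure.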

Chain of P-gp (ABCB1) (P08183 whole entry): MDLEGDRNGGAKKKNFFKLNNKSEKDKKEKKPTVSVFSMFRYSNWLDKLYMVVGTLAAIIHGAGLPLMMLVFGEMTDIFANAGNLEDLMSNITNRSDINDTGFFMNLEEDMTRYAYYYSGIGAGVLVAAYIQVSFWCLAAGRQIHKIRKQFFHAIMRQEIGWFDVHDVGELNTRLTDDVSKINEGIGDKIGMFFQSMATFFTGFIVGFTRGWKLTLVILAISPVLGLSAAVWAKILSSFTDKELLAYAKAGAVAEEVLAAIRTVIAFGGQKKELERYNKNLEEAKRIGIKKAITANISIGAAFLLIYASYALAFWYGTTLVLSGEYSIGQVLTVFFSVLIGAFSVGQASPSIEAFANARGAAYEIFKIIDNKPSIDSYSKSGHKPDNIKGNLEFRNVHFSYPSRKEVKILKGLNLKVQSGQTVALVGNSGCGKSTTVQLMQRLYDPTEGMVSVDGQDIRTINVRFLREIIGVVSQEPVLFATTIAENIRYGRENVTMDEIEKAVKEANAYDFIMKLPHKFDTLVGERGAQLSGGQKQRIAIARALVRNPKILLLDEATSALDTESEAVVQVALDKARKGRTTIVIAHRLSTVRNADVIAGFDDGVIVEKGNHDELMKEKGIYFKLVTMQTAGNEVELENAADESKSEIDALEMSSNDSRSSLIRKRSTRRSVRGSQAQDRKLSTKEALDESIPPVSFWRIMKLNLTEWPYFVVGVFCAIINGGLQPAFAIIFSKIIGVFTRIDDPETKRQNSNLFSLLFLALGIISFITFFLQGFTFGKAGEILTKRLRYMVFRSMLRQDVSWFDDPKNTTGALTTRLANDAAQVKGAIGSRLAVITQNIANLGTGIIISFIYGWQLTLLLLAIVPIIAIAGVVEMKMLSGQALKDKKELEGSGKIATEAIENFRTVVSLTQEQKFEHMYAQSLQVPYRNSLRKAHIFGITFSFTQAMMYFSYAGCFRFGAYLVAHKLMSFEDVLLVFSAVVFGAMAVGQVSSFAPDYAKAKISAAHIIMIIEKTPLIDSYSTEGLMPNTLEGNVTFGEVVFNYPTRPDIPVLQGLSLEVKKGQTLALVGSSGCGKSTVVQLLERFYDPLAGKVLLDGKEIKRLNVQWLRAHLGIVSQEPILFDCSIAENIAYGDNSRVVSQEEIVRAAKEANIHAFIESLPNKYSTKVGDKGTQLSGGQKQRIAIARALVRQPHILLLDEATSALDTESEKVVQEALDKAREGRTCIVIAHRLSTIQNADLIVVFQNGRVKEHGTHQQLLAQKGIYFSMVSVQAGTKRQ

Row | SMILES | Activity [1] [µM] | IC50 [2] [µM] | IC50 [3] [µM] | IC50 [4] [µM] | IC50 [5] [µM] | IC50 [6] [µM] | inhibition at 80 µM [7] [%] | Activity [8]
1 | COc1ccc(CCN(C)CCCC(C#N)(c2ccc(OC)c(OC)c2)C(C)C)cc1OC (stereo not drawn) | 7 | – | – | – | – | – | – | –
2 | c1ccc2c(-n3ccnc3)c3ccccc3cc2c1 | > 100 | 75 | 45 | 34 | 101 | 221 | 18 | Active
3 | O=C(Cn1cnc2ccccc21)N1c2ccccc2Oc2ccccc21 [PHENOXBENZIMID] | 23 | 75 | 33 | 91 | 51 | > 100 | 65 | –
4 | O=C(CCl)N1c2ccccc2Oc2ccccc21 | – | > 100 | 11 | 7 | 40 | 29 | – | –
5 | O=C(Cn1ccnc1)N1c2ccccc2Oc2ccccc21 [PHENOXIMID] | > 100 | > 100 | 17 | 95 | 30 | 23 | 24 | –
